Experimental findings from ChEMBL document CHEMBL1154461, “6-Substituted 2-oxo-2H-1-benzopyran-3-carboxylic acid derivatives in a new approach of the treatment of cancer cell invasion and metastasis” (2008) are described below.

The subject of test [1] is HT-1080. Description: Antiinvasive activity in human HT1080 cells assessed as number of cells migrated at 0.1 uM after 24 hrs by Boyden chamber invasion assay. Format: functional. The following applies: in the assay text read “after 48 hrs” for “after 24 hrs”. In a few lines: (§1)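 HT 1080 cells, harvested at 70–80% confluence, were seeded at 6×10⁴ cells per filter in serum-free DMEM with BSA. Transwell filters were coated with human placental type IV collagen. Chambers were incubated 48 h at 37 °C, with media renewed at 24 h. Lower-surface cells were fixed, Giemsa-stained and counted by light microscopy. Results are % of untreated control migration, mean ± s.d., n=3.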

The subject of test [2] is HT-1080. Kind of test: Antiinvasive activity in human HT1080 cells assessed as number of cells migrated at 1 uM after 48 hrs by Boyden chamber invasion assay.
In test [3] the test system is HT-1080. Description: Antiinvasive activity in human HT1080 cells assessed as number of cells migrated at 10 uM after 24 hrs by Boyden chamber invasion assay. To be noted: in the assay text read “after 48 hrs” for “after 24 hrs”. Format: functional. Put shortly:
as §1

Test [4] deals with HT-1080. Description: Antiinvasive activity in human HT1080 cells assessed as number of cells migrated at 10 uM after 48 hrs by Boyden chamber invasion assay.
For test [5], the system named is HT-1080. Description: Antiinvasive activity in human HT1080 cells assessed as number of cells migrated at 0.1 uM after 48 hrs by Boyden chamber invasion assay.

For `O=C(Oc1cccc(Cl)c1)c1cc2ccccc2oc1=O`, the Activity is on record as 52.4% with HT-1080 [1] and 35.65% with HT-1080 [3]. Besides, in the test on HT-1080 [2], the Cells migrated is 45.5%.

`CC(=O)OCc1ccc2oc(=O)c(C(=O)Oc3cccc(Cl)c3)cc2c1`: the Activity in the test on HT-1080 [1] is reported as 95.2%; in the test on HT-1080 [3], 6.17%. The Cells migrated in the test on HT-1080 [2] came out at 49.11%.

With `O=C(Oc1cccc(Cl)c1)c1cc2cc(CCl)ccc2oc1=O`, the figures for the Activity with HT-1080 [1] and in the test with HT-1080 [3] were 98.35% and 67%, respectively. Besides, the Cells migrated in the test on HT-1080 [2] is recorded as 79.76%.

Consider `Cc1ccc2oc(=O)c(C(=O)Oc3cccc(Cl)c3)cc2c1`, for which the Activity is listed as 81.5% in the test with HT-1080 [1] and 27.62% in the test on HT-1080 [3]. In addition, the Cells migrated in the test with HT-1080 [2] turned out to be 52.49%.

In the case of `CC(=O)NCc1ccc2oc(=O)c(C(=O)Oc3ccccc3)cc2c1`, the Cells migrated in the test on HT-1080 [2] is reported as 63.45%.

As for `CC(=O)OCc1ccc2oc(=O)c(C(=O)N(C)c3ccccc3Cl)cc2c1`, the Cells migrated with HT-1080 [2] was determined as 62.78%.

As to `CC(=O)OCc1ccc2oc(=O)c(C(=O)N(C)c3cccc(Cl)c3)cc2c1`, the Cells migrated with HT-1080 [2] turned out to be 82.56%.

With `CCC(=O)OCc1ccc2oc(=O)c(C(=O)Oc3cccc(Br)c3)cc2c1`, the Activity in the test with HT-1080 [1] came to 84.36%; with HT-1080 [3], 21.32%. In the test with HT-1080 [2], the Cells migrated is recorded as 40.23%.

For the compound `CCCC(=O)OCc1ccc2oc(=O)c(C(=O)Oc3cccc(Br)c3)cc2c1`, the Activity is reported as 24.67% with HT-1080 [4] and 88.55% with HT-1080 [1]. Also, in the test with HT-1080 [2], the Cells migrated is recorded as 50.47%.

Consider `CC(=O)OCc1ccc2oc(=O)c(C(=O)Sc3cccc(Cl)c3)cc2c1`, for which the values for the Activity in the test with HT-1080 [1] and with HT-1080 [3] were 76.54% and 61.86%, respectively. In addition, the Cells migrated in the test with HT-1080 [2] is 65.84%.

In the case of `CC(=O)OCc1ccc2oc(=O)c(C(=O)Sc3cccc(Br)c3)cc2c1`, the Activity stood at 79.58% with HT-1080 [1] and 67.84% in the test on HT-1080 [3]. Moreover, in the test on HT-1080 [2], the Cells migrated came to 70.86%.

Turning to `CC(=O)OCc1ccc2oc(=O)c(C(=O)Nc3cccc(Cl)c3)cc2c1`, the Activity with HT-1080 [1] amounted to 79.55%; in the test on HT-1080 [3], 42.75%. Further, the Cells migrated in the test with HT-1080 [2] is recorded as 66.85%.

Regarding `O=C1NC(=O)C(c2ccc(-c3ccccc3)cc2)(N2CCN(c3ccc([N+](=O)[O-])cc3)CC2)C(=O)N1`, the Cells migrated in the test on HT-1080 [2] was determined as 41.6%.

On to `Cl.NCc1ccc2oc(=O)c(C(=O)Oc3cccc(F)c3)cc2c1`, for which the Cells migrated in the test with HT-1080 [2] was 45.25%.

Regarding `CC(C)(C)C(=O)OCc1ccc2oc(=O)c(C(=O)Oc3cccc(Br)c3)cc2c1`, the Cells migrated with HT-1080 [2] was determined as 48.21%. Moreover, the Activity is given as 65.24% in the test with HT-1080 [5] and 23.64% in the test on HT-1080 [3].

As to `O=C(Oc1ccccc1)c1cc2cc([N+](=O)[O-])ccc2oc1=O`, the Cells migrated in the test on HT-1080 [2] is recorded as 76.68%.

Regarding `O=C(Oc1cccc(F)c1)c1cc2cc([N+](=O)[O-])ccc2oc1=O`, in the test with HT-1080 [2], the Cells migrated was 53.56%.

As to `O=C(Oc1cccc(Cl)c1)c1cc2cc([N+](=O)[O-])ccc2oc1=O`, the Cells migrated with HT-1080 [2] was 65.78%.

As for `CC(=O)NCc1ccc2oc(=O)c(C(=O)Oc3cccc(Br)c3)cc2c1`, the figures for the Activity in the test on HT-1080 [1] and in the test on HT-1080 [3] were 34.38% and 27.14%, respectively. In addition, the Cells migrated in the test with HT-1080 [2] turned out to be 36.94%.

Turning to `CC(=O)NCc1ccc2oc(=O)c(C(=O)Oc3cccc(I)c3)cc2c1`, the Cells migrated in the test on HT-1080 [2] is reported as 23.47%.

Take `CC(=O)NCc1ccc2oc(=O)c(C(=O)Oc3cccc(Cl)c3)cc2c1`: the Cells migrated in the test with HT-1080 [2] is 36.58%.

For the compound `CC(=O)OCc1ccc2oc(=O)c(C(=O)Oc3cccc(Br)c3)cc2c1`, the values for the Activity in the test with HT-1080 [1] and in the test on HT-1080 [3] were 39.47% and 11.77%, respectively. In addition, in the test on HT-1080 [2], the Cells migrated came to 21.81%.

For `CC(C)CC(C(=O)N(C)C(Cc1ccccc1)C(=O)O)C(CSc1ccccc1)C(=O)NO` (configuration not stated), in the test with HT-1080 [2], the Cells migrated worked out at 38.45%.

`CCCCC(=O)OCc1ccc2oc(=O)c(C(=O)Oc3cccc(Br)c3)cc2c1`: the Activity is on record as 92.36% with HT-1080 [1] and 32.26% in the test on HT-1080 [3]. Moreover, the Cells migrated in the test on HT-1080 [2] was determined as 63.25%.

Consider `CCCCCCC(=O)OCc1ccc2oc(=O)c(C(=O)Oc3cccc(Br)c3)cc2c1`, for which the Activity with HT-1080 [1] is on record as 89.36%; in the test on HT-1080 [3] it was 35.96%. The Cells migrated in the test with HT-1080 [2] turned out to be 55.56%.

As for `Cl.NCc1ccc2oc(=O)c(C(=O)Oc3cccc(Br)c3)cc2c1`, the Activity with HT-1080 [1] was 88.26%; in the test on HT-1080 [3], 63.58%. In the test with HT-1080 [2], the Cells migrated was found to be 79.25%.

`O=C(Oc1cccc(Br)c1)c1cc2cc([N+](=O)[O-])ccc2oc1=O`: the Cells migrated in the test with HT-1080 [2] came out at 35.22%.

Turning to `Cl.NCc1ccc2oc(=O)c(C(=O)Oc3ccccc3)cc2c1`, the Cells migrated in the test on HT-1080 [2] stood at 85.53%.

As for `CC(=O)NCc1ccc2oc(=O)c(C(=O)Oc3cccc(F)c3)cc2c1`, in the test with HT-1080 [2], the Cells migrated is given as 65.58%.

Turning to `CC(=O)OCc1ccc2oc(=O)c(C(=O)N(C)c3ccc(Cl)cc3)cc2c1`, the Cells migrated in the test on HT-1080 [2] was determined as 98.56%.

For the compound `Cl.NCc1ccc2oc(=O)c(C(=O)Oc3cccc(Cl)c3)cc2c1`, in the test with HT-1080 [2], the Cells migrated worked out at 86.56%.

Regarding `Cl.NCc1ccc2oc(=O)c(C(=O)Oc3cccc(I)c3)cc2c1`, the Cells migrated in the test with HT-1080 [2] came out at 25.34%.

In the case of `CC(=O)OCc1ccc2oc(=O)c(C(=O)Sc3ccccc3)cc2c1`, the Activity with HT-1080 [1] was 89.45%; in the test on HT-1080 [3] it was 73.84%. Further, in the test on HT-1080 [2], the Cells migrated was 83.45%.

On to `O=C(Oc1cccc(I)c1)c1cc2cc([N+](=O)[O-])ccc2oc1=O`, for which, in the test on HT-1080 [2], the Cells migrated is recorded as 63.58%.

Consider `CC(C)C(=O)OCc1ccc2oc(=O)c(C(=O)Oc3cccc(Br)c3)cc2c1`, for which the Activity in the test on HT-1080 [1] was found to be 54.36%; in the test on HT-1080 [3], 21.07%. The Cells migrated with HT-1080 [2] worked out at 37.8%.

In the case of `CCCCCC(=O)OCc1ccc2oc(=O)c(C(=O)Oc3cccc(Br)c3)cc2c1`, the Activity in the test with HT-1080 [1] was found to be 94.25%; with HT-1080 [3], 33.94%. In the test with HT-1080 [2], the Cells migrated is given as 59.32%.
